CSN deneddyl inh: inhibitors of CSN-mediated cullin deneddylation, primary screen, biochemical, fluorescence polarization, uHTS | actives 0.38% (n = 360,000) | AID 651999, 2013 | Purified CSN, SCF-Nedd8-OG deneddylation | inhibition, % at 12.5 µM | COP9 signalosome complex subunit 5 (Homo sapiens), Q92905;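 active means pattern-corrected inhibition above about 35%, with an unprinted fluorescence ratio check between 0.5 and 1.5, limit read from the data, passing the limit was not always enough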;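 further: 0% = enzyme with substrate and 100% = substrate without enzyme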
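Detection – fluorescence polarization · System – HEK293T-derived human Csn5 enzyme · Controls – substrate-only high control, full reaction low control · Timing – 90 min, room temperature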
SUMO1 PPI mod: modulators of SUMO1 protein-protein interactions, primary screen, biochemical, uHTS; AID 602429, 2012; inhibition, % at 20 µM; actives 0.33% (n = 360,000); SUMO1 binding to a labelled peptide, TR-FRET, 1 h; Small ubiquitin-related modifier 1 (Homo sapiens), P63165; in the data active means inhibition above about 37%
Target sequence (P63165 whole entry, looked up): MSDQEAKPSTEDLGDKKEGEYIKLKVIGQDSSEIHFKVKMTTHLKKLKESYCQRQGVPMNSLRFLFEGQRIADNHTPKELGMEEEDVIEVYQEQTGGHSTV
Scp1 inh: Scp-1 phosphatase inhibitors, primary screen, biochemical, colorimetric, uHTS | actives 0.88% (n = 340,000) | AID 493091, 2011 | Recombinant Scp1, phosphopeptide, malachite green phosphate absorbance | inhibition, % at 20 µM;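 active means inhibition above about 50% at 20 µM, limit read from the data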;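 further: plate controls were DMSO wells with enzyme for no effect and wells lacking enzyme for full effect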
Target sequence (Q9GZU7 76-261 limits assumed): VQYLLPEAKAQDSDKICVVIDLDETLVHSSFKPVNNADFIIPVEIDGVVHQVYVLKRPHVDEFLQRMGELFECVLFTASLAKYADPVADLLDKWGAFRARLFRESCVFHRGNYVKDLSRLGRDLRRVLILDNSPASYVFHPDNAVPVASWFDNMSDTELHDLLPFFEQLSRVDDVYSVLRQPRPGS
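Material – SCP-1 phosphatase catalytic domain, residues 76-261 · Buffer or medium – Acidic Tris acetate buffer with magnesium and detergent · Also added – Phospho 17-mer peptide substrate · Compound – single 20 µM dose, 1% DMSO · Times – 45 min room-temperature reaction, 5 min colour, 30 min stabiliser · Technique – Phosphate-binding colour reagent, absorbance read at 630 nm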
LMPTP inh: LMPTP phosphatase inhibitors, primary screen, biochemical, fluorescence intensity, uHTS | Low molecular weight phosphotyrosine protein phosphatase (Homo sapiens), P24666 | recombinant LMPTP-A, OMFP fluorogenic substrate | inhibition, % at 20 µM | actives 0.22% (n = 360,000);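 active means compounds that cut the enzyme signal by at least half of the control window in the single-dose screen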;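 further: plate controls were DMSO wells with enzyme plus substrate for no effect and substrate without enzyme for full effect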
Target sequence (P24666 whole entry, looked up): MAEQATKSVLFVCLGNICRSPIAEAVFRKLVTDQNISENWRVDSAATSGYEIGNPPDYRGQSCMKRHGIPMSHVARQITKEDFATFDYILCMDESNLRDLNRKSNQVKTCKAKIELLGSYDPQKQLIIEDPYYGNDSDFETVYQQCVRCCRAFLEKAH
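Assay system: LMPTP-A, protein tyrosine phosphatase of low molecular weight / Medium: pH 6.0 Bis-Tris buffer with DTT and Triton X-100 / Schedule: 50 min enzyme reaction at room temperature, protected from light / Measured by: endpoint fluorescence intensity from OMFP dephosphorylation / Read-out basis: % inhibition relative to no-enzyme and uninhibited control wells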
DNMT1 block: human DNMT1 methyltransferase inhibitors, primary screen, biochemical, molecular beacon, fluorescence, HinP1I cleavage, uHTS | DNA (cytosine-5)-methyltransferase 1 (Homo sapiens), P26358 | inhibition (reported as % activation of signal), % at 10 µM | actives 0.83% (n = 360,000) | AID 588458, 2011; in the data active means inhibition above about 50%
STEP block: STEP phosphatase inhibitors, primary screen, biochemical, fluorescence intensity, uHTS; recombinant STEP, OMFP fluorogenic substrate; inhibition, % at 20 µM; actives 0.25% (n = 360,000); AID 588621, 2011;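 active means inhibition at 20 µM, scaled per plate between control wells, above about 37%, limit read from the data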;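 further: 0% = DMSO with enzyme and substrate and 100% = substrate only without enzyme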
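Material: STEP (striatal-enriched tyrosine phosphatase) enzyme, cell-free | Medium: 50 mM Bis-Tris pH 6.0 with 2.5 mM DTT and 0.005% Tween 20 | Read-out: Percent inhibition scaled to no-enzyme and uninhibited-enzyme controls, plate-pattern corrected | Signal: Fluorescence read at 480 nm ex / 540 nm em | Times: 20 min reaction, room temperature, in the dark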
An asterisk follows results filed as active; · = no result given; ! = not confirmed by another sample. Sampled rows, rich in hits. Any-hit rate of the full collection: about 2%.

SMILES	CSN deneddyl inh	SUMO1 PPI mod	Scp1 inh	LMPTP inh	DNMT1 block	STEP block
O=C(CSc1ccc2nnc(-c3ccccn3)n2n1)Nc1cccc(F)c1	-3	15	-5	-1	-1	-4
C=C1CCC2C(C)(C(=O)O)CCCC2(C)C1CCC(CO)CCO (stereo not drawn)	1	2	·	-1	1	-2
Nc1cccc2nc3ccccc3cc12	-1	-24	-6	13	69*	-1
CC1(C)CC(=O)C2=C(C1)Nc1ncnn1C2c1cccs1 (stereo not drawn)	-2	0	6	-3	11	-1
O=C(O)c1cc(-c2ccc(/C=N/N3C(=O)C4C5C=CC(CC5)C4C3=O)o2)ccc1Cl (stereo not drawn)	-5	-11	23	0	8	9
COc1ccc(CCNC(=O)CNCC2CCCCC2)cc1OC	7	-1	-8	0	-1	0
Cc1ccc(C)c(NC(=O)CN(C)C(=O)c2cccc(N3C(=O)CCC3=O)c2)c1	3	-2	-9	-1	2	-1
O=Cc1ccnc(-c2ccc(OC(=O)c3ccco3)cc2)n1	7	56*	-9	1	-8	3
Nc1cc2nsnc2cc1Br	39*	80*	6	22	111*	35
O=Cc1cccc(OC(=O)/C=C/c2ccco2)c1	28	12	69*	33	92*	48*
Brc1ccc2nc(-c3ccco3)c(CC3CCCCC3)n2c1	29	23	·	19	69*	4
C=Cc1ccc(N=Cc2c(O)ccc3ccccc23)cc1	39*	-14	-11	1	-11	-1
CCCCC12CN3CCN(CC(C3)/C1=N\NC(=O)Nc1ccccc1)C2	42*	2	-4	-1	6	1
O=C(CNC(=O)Cc1ccccc1)NCC(=O)N1CCCCC1	1	2	-8	-2	0	0
Cc1nc(S/C(=C\c2ccc(OCc3ccccc3Cl)cc2)C(=O)O)n[nH]1	-2	5	11	-2	-5	2
O=C1CCCN1c1ccc(N2CCCC2=O)cc1	0	2	3	-3	6	-2
O=C(Nc1ccc(N2CCCC2)cc1)c1cc(Cl)ccc1Cl	23	90*	-4	35	53*	1
COC(=O)[C@]12CCCCC=C1N(CCC1=CCCCC1)C(=O)[C@H](CC(=O)NCCc1ccccc1OC)C2	-1	8	·	5	·	·
O=C1OC(c2cccs2)=N/C1=C\c1ccc(-c2ccccc2Cl)o1	23	15	6	2	-2	-6
O=C(Nc1cccnc1)c1cccc(-c2cc3ccccc3oc2=O)c1	25	5	9	39	12	7
O=C(COC(=O)c1cc(Cl)nc(Cl)c1)Nc1ccc(Cl)c(S(=O)(=O)N2CCOCC2)c1	0	22	1	1	-4	-1
CCCCNC(=O)c1ccc(Cc2cn(C)c3ccccc23)nc1	3	-2	·	0	-1	14
Cc1ccc[n+](-c2nc3ccccc3nc2C(=C=[N-])C#N)c1	63*!	-29	-4	2	-5	3
CCCCCCCCN1C(=O)[C@H](CC(=O)NCC2CCCCC2)C[C@@]2(C(=O)OC)CCCCC=C12	1	5	·	4	·	·
Cc1cc(C)n(Cc2ccc(C(=O)N/N=C/c3ccc(-c4ccc([N+](=O)[O-])cc4)o3)o2)n1	105	104*	102*	97*	98*	99*
SMILES	CSN deneddyl inh	SUMO1 PPI mod	Scp1 inh	LMPTP inh	DNMT1 block	STEP block
Cc1cccc(CN2CCN(C3CN(Cc4cn(Cc5ccc(Cl)cc5)nn4)S(=O)(=O)C3)CC2)c1 (stereo not drawn)	-1	0	·	0	·	·
O=C(Nc1ccc(OCC(=O)N2CCOCC2)cc1)c1cncc(Br)c1	80*	-2	-4	1	-5	0
COc1ccc(-c2nc3cc(NC(=O)Cc4ccc(OC)c(OC)c4)ccc3o2)cc1	43*	8	-4	2	-9	5
CNC(CC(C)C)C(=O)NC1C(=O)NC(CC(N)=O)C(=O)NC2C(=O)NC3C(=O)NC(C(=O)NC(C(=O)O)c4cc(O)cc(O)c4-c4cc3ccc4O)C(O)c3ccc(c(Cl)c3)Oc3cc2cc(c3OC2OC(CO)C(O)C(O)C2OC2CC(C)(N)C(O)C(C)O2)Oc2ccc(cc2Cl)C1O (stereo not drawn)	2	51*	-3	0	-2	-1
COc1ccc(-c2nn(-c3ccccc3)cc2/C=C2/SC(=S)N(CCC(=O)O)C2=O)c(C)c1	7	24	-2	7	12	2
COc1ccc(CCn2c(NN)nc3c2c(=O)[nH]c(=O)n3C)cc1	0	-10	20	7	75*	28
C=Cc1c(C)c2cc3[nH]c(cc4nc(cc5nc(cc1[nH]2)C(C)=C5CCC(=O)O)C(CCC(=O)O)=C4C)c(C)c3C=C	8	112*!	64*!	5	79*	1
COc1cc(/C=C2/C(=O)NN(c3ccc(Cl)c(Cl)c3)C2=O)cc([N+](=O)[O-])c1O	3	9	92*	6	10	9
COc1cc(/C=C/c2nc3ccccc3c(=O)[nH]2)cc(Br)c1O	38*	15	-1	6	-2	2
CC1(C(=O)NS(=O)(=O)C2CC2)CCCN(C(=O)c2ccc(F)c(Cl)c2)C1 (stereo not drawn)	0	8	·	-2	0	0
CCn1c(CNC(=O)COc2ccc(C(C)C)cc2)nnc1SCC(=O)Nc1ccc(F)cc1	-6	-3	-5	0	1	-1
